In ChEMBL document CHEMBL1132694, “Discovery and structure-activity relationships of imidazole-containing tetrahydrobenzodiazepine inhibitors of farnesyltransferase” (J Med Chem, 1999):

Columns and labels:
[1] = target: T1, Protein farnesyltransferase (Homo sapiens, UniProt P49354+P49356); assay: Inhibitory activity against human purified recombinant farnesyltransferase (hFT); format: protein-complex assay
In short: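 Purified (>90%) recombinant human FT at 0.3 nM, with 10 μM ZnCl2. Activity was measured as incorporation of tritium from [3H]farnesyl pyrophosphate into recombinant human H-Ras. Result reported as IC50.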

[2] = test system: Rat1; assay: Inhibition of anchorage independent growth of H-Ras transformed Rat-1 cells.; format: functional, cell-based
[3] = target: T1, Protein farnesyltransferase; assay: Phenotypic reversion of H-Ras transformed NIH3T3 cells at 1.25 uM; format: functional, cell-based; conditions: Mus musculus
[4] = target: T1, Protein farnesyltransferase; assay: Phenotypic reversion of H-Ras transformed NIH3T3 cells at 5 uM.; format: functional, cell-based; conditions: Mus musculus
[5] = test system: Mus musculus; assay: In vivo antitumor activity against Rat-1 tumors in mice at 90 mg/kg; format: functional
In short: (§1)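 Female athymic Balb/c-background mice (18-22 g) were implanted ip with 1 × 10^6 in vitro-propagated H-Ras-transformed Rat-1 fibroblasts. Dosing was ip, once daily for 7 days from day 1, with compound in 10% ethanol/sterile water given within 1 h of dissolution. Groups were typically 6 treated and 8 control mice. Read-out was median survival as %T/C, with ≥125% counted active (Gehan's generalized Wilcoxon test).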

[6] = target: T1, Protein farnesyltransferase; assay: Phenotypic reversion of H-Ras transformed NIH3T3 cells by the compound at a concentration of 10 uM; format: functional, cell-based; conditions: Mus musculus
[7] = test system: Mus musculus; assay: In vivo antitumor activity against Rat-1 tumors in mice at 10 mg/kg; format: functional; in short: as §1
[8] = target: T1, Protein farnesyltransferase; assay: Inhibition of human purified recombinant farnesyltransferase (hFT) at 90 uM; format: protein-complex assay
[9] = target: T1, Protein farnesyltransferase; assay: Inhibition of human purified recombinant farnesyltransferase (hFT) at 15 uM; format: protein-complex assay
[10] = target: T1, Protein farnesyltransferase; assay: Phenotypic reversion of H-Ras transformed NIH3T3 cells at 1.25/5 uM.; format: functional, cell-based; conditions: Mus musculus
[11] = test system: Mus musculus; assay: In vivo antitumor activity against Rat-1 tumors in mice at 30 mg/kg; format: functional; in short: as §1

SMILES	IC50 [1] [µM]	Reversion activity [3] [%]	Reversion activity [4] [%]	EC50 [2] [µM]	also measured
NCCc1nc(CN2CCN(C(=O)c3cccc4ccccc34)Cc3ccccc32)c[nH]1	1.3	–	–	–	–
COCC[C@H]1CN(C(=O)c2cccc3ccccc23)CCN1C(=O)Cc1cnc[nH]1	34	–	–	–	–
O=C(c1cccc2ccccc12)N1CCN(Cc2ncc[nH]2)c2ccccc2C1	21	–	–	–	–
O=C(c1ccccc1-c1ccccc1)N1CCN(Cc2c[nH]cn2)c2ccccc2C1	–	–	–	0.7	Reversion activity [6]: 25%
CC(=O)Nc1ccc2c(c1)N(Cc1c[nH]cn1)CCN(C(=O)c1cccc3ccccc13)C2	–	0	0	–	–
O=C(c1ccccc1SCCO)N1CCN(Cc2c[nH]cn2)c2ccc(-c3ccccc3)cc2C1	–	0	90	0.2	–
c1ccc(-c2ccc3c(c2)CN(Cc2cccc4ccccc24)CCN3Cc2c[nH]cn2)cc1	–	0	0	–	–
COCC[C@H]1CN(C(=O)c2cccc3ccccc23)CCN1C(=O)CCc1cnc[nH]1	27	–	–	–	–
COCC[C@H]1CN(C(=O)c2cccc3ccccc23)CCN1CCc1c[nH]cn1	3.2	–	–	–	–
O=C(c1ccccc1OC(F)(F)F)N1CCN(Cc2c[nH]cn2)c2ccc(-c3ccncc3)cc2C1	–	85	95	0.16	–
COCC[C@H]1CN(C(=O)c2cccc3ccccc23)CCN1C(=O)c1c[nH]cn1	–	–	–	–	inhibition [8]: 51%
N#C/N=C(/Nc1ccc(Cl)cc1)N1CCN(Cc2c[nH]cn2)c2ccc(-c3ccccc3)cc2C1	–	0	5	–	–
O=C(c1cccc2ccccc12)N1CCN(Cc2c[nH]cn2)c2ccc(Br)cc2C1	–	0	5	–	–
O=C(c1cccc2ccccc12)N1CCN(Cc2cnc[nH]2)Cc2ccccc21	2.8	–	–	–	–
O=C(N1CCN(Cc2cnc[nH]2)c2ccccc2C1)N(c1ccccc1)c1ccccc1	1.2	–	–	–	–
N#CN=C(Nc1ccc(Cl)cc1)N1CCN(Cc2cnc[nH]2)c2ccc(-c3ccccc3)cc2C1	1.42	–	–	–	–
COCC[C@H]1CN(C(=O)c2cccc3ccccc23)CCN1CCCc1c[nH]cn1	10	–	–	–	–
COc1ccc2ccccc2c1C(=O)N1CCN(Cc2c[nH]cn2)c2ccc(-c3ccccc3)cc2C1	–	85	95	0.55	–
COCC[C@H]1CN(C(=O)c2cccc3ccccc23)CCN1Cc1c[nH]cn1	1.3	–	–	–	–
O=C(c1cccc2ccccc12)N1CCN(Cc2c[nH]cn2)c2ccc(C3CCCCC3)cc2C1	–	0	20	–	–
c1ccc(-c2ccc3c(c2)CN(c2nnnn2-c2ccccc2)CCN3Cc2c[nH]cn2)cc1	–	0	0	–	–
COc1ccc(C(=O)C(=O)N2CCN(Cc3c[nH]cn3)c3ccc(-c4ccccc4)cc3C2)cc1	–	0	90	0.9	–
O=C(c1cccc2ccccc12)N1CCN(Cc2c[nH]cn2)Cc2ccccc21	–	–	–	3	Reversion activity [6]: 0%
O=C(OCc1ccccc1)N1CCN(Cc2c[nH]cn2)c2ccc(-c3ccccc3)cc2C1	–	–	0	–	inhibition [9]: 55%; Reversion activity [10]: 0%
O=C(N1CCN(Cc2c[nH]cn2)c2ccc(-c3ccccc3)cc2C1)N1CCCc2ccccc21	–	0	40	–	–
O=C(c1cccc2ccccc12)N1CCN(Cc2c[nH]cn2)c2ccc(-c3ccccc3)cc2C1	–	0	90	1.6	T/C [7]: 136%; T/C [11]: 96%
c1ccc(-c2ccc3c(c2)CN(Cc2cccc4ccccc24)CCN3Cc2cnc[nH]2)cc1	2.97	–	–	–	–
O=C(Nc1ccc2c(c1)N(Cc1c[nH]cn1)CCN(C(=O)c1cccc3ccccc13)C2)OC1CCCCC1	–	40	95	0.11	–

The remaining compounds from weak to strong by IC50 [1], led by results:

IC50 [1] [µM]	Reversion activity [3] [%]	Reversion activity [4] [%]	SMILES	EC50 [2] [µM]	also measured
1.1	–	–	O=C(c1cccc2ccccc12)N1CCN(Cc2cncn2Cc2ccccc2)c2ccccc2C1	–	–
1	–	–	Nc1ccc2c(c1)N(Cc1cnc[nH]1)CCN(C(=O)c1cccc3ccccc13)C2	2.4	–
0.84	–	–	NCc1ncc(CN2CCN(C(=O)c3cccc4ccccc34)Cc3ccccc32)[nH]1	–	–
0.72	–	–	COC(=O)c1ccccc1S(=O)(=O)N1CCN(Cc2c[nH]cn2)c2ccccc2C1	1.6	–
0.702	–	–	c1ccc(-c2ccc3c(c2)CN(c2nnnn2-c2ccccc2)CCN3Cc2cnc[nH]2)cc1	–	–
0.7	–	–	O=C(Cc1ccccc1Oc1ccccc1)N1CCN(Cc2c[nH]cn2)c2ccccc2C1	–	–
0.6	–	–	O=C(c1ccccc1NCc1ccccc1)N1CCN(Cc2cnc[nH]2)c2ccccc2C1	2.4	–
0.59	–	–	O=C(c1cccc2ccccc12)N1CCN(CCCc2ncc[nH]2)c2ccccc2C1	–	–
0.54	–	–	O=C(c1cccc2ccccc12)N1CCN(Cc2cnc[nH]2)c2cc(Cl)ccc2C1	–	–
0.48	–	–	O=S(=O)(c1cccc2ccccc12)N1CCN(Cc2c[nH]cn2)c2ccccc2C1	–	–
0.46	–	–	O=C(c1cccc2ccccc12)N1CCN(Cc2c[nH]cn2)c2ccccc2C1	6	Reversion activity [6]: 0%
0.426	0	25	O=S(=O)(c1cccc2ccccc12)N1CCN(Cc2c[nH]cn2)c2ccc(-c3ccccc3)cc2C1	–	–
0.35	0	35	Cc1cccc2c1N(Cc1c[nH]cn1)CCN(C(=O)c1cccc3ccccc13)C2	12	–
0.34	–	–	O=C(c1cccc2ccccc12)N1CCN(CCc2c[nH]cn2)c2ccccc2C1	–	Reversion activity [6]: 20%
0.32	–	–	O=C(c1ccccc1-c1ccccc1)N1CCN(Cc2cnc[nH]2)c2ccccc2C1	–	–
0.249	0	0	O=C(c1cccc2ccccc12)N1CCN(Cc2c[nH]cn2)c2cc(NS(=O)(=O)c3ccccc3)ccc2C1	11	–

IC50 [1] [µM]	Reversion activity [3] [%]	Reversion activity [4] [%]	SMILES	EC50 [2] [µM]	also measured
0.228	–	–	O=C(c1cccc2ccccc12)N1CCN(Cc2cnc[nH]2)c2ccc(Br)cc2C1	–	–
0.205	–	–	O=C(N1CCN(Cc2cnc[nH]2)c2ccc(-c3ccccc3)cc2C1)N1CCCc2ccccc21	–	–
0.186	–	–	O=C(c1cccc2ccccc12)N1CCN(Cc2cnc[nH]2)c2ccc(C3CCCCC3)cc2C1	–	–
0.177	0	0	O=C(c1cccc2ccccc12)N1CCN(Cc2c[nH]cn2)c2ccc(-c3ccccn3)cc2C1	–	–
0.168	–	–	CC(=O)Nc1ccc2c(c1)N(Cc1cnc[nH]1)CCN(C(=O)c1cccc3ccccc13)C2	–	–
0.145	0	70	O=C(c1cccc2ccccc12)N1CCN(Cc2c[nH]cn2)c2ccc(-c3cccnc3)cc2C1	1	–
0.124	–	–	O=C(c1ccccc1SCCO)N1CCN(Cc2cnc[nH]2)c2ccc(-c3ccccc3)cc2C1	–	–
0.095	–	–	O=C(c1cccc2ccccc12)N1CCN(Cc2cnc[nH]2)c2ccc(-c3ccccc3)cc2C1	–	–
0.091	–	–	COc1ccc(C(=O)C(=O)N2CCN(Cc3cnc[nH]3)c3ccc(-c4ccccc4)cc3C2)cc1	–	–
0.058	–	–	COc1ccc2ccccc2c1C(=O)N1CCN(Cc2cnc[nH]2)c2ccc(-c3ccccc3)cc2C1	–	–
0.0355	0	0	O=C(Nc1ccc2c(c1)N(Cc1c[nH]cn1)CCN(C(=O)c1cccc3ccccc13)C2)NC1CCCCC1	4	–
0.0285	0	75	O=C(Nc1ccc2c(c1)N(Cc1c[nH]cn1)CCN(C(=O)c1cccc3ccccc13)C2)c1ccccc1	0.3	T/C [5]: 128%
0.028	–	–	O=C(Nc1ccc2c(c1)N(Cc1cnc[nH]1)CCN(C(=O)c1cccc3ccccc13)C2)OC1CCCCC1	–	–
0.024	–	–	O=C(c1ccccc1OC(F)(F)F)N1CCN(Cc2cnc[nH]2)c2ccc(-c3ccncc3)cc2C1	–	–
0.0181	0	45	O=C(Nc1ccc2c(c1)N(Cc1c[nH]cn1)CCN(C(=O)c1cccc3ccccc13)C2)C1CCCCC1	0.34	T/C [7]: 138%
0.0154	60	95	O=C(c1cccc2ccccc12)N1CCN(Cc2c[nH]cn2)c2ccc(-c3ccncc3)cc2C1	0.2	T/C [5]: 108%
